One assay has as its target T1, UniProt Q8VGB9.
T1 sequence (whole entry): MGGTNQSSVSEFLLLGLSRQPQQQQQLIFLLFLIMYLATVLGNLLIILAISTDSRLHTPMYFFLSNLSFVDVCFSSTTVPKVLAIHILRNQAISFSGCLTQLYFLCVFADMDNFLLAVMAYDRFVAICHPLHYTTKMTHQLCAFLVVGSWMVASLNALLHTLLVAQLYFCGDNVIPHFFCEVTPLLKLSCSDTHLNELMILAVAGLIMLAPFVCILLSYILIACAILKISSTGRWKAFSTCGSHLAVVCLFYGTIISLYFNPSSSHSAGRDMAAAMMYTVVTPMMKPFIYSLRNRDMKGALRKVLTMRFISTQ
The following applies: stereoisomer not certain. The essentials:
(§1)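 Each receptor–molecule pair is labelled responsive or non-responsive (inactive) according to whether the original authors judged the measured signal statistically different from baseline. The data were taken from the main text and supplementary material of published papers and checked for typos and inconsistencies. Assay methods differed by source, with transient luciferase assays in mammalian cell lines being common.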
Turning to `CCCO`, the “odorant receptor agonist call” value is “inactive”.
The same measure, in the same setting: to `CCCCCCCCC=CC=O` belongs “inactive”; to `CCC(C)O` (configuration not stated), “inactive”; to `CCCCCCCOC(=O)C(C)C`, “inactive”.
Take `C=CC(=O)CCCCC`: the “odorant receptor agonist call” value is “inactive”.
The same measure, in the same setting: for `C=CC(=C)CCC=C(C)C` the value was “inactive”.
The same measure, in the same setting: to `OCCCCCCCCCO` belongs “inactive”; to `COc1nccnc1C`, “inactive”.
As for `CCCCCCC(C)O` (configuration not stated), the “odorant receptor agonist call” value is “inactive”.
Regarding `CCCCCCCCOC=O`, the “odorant receptor agonist call” value was “inactive”.
On the same count and under the same terms, for `CC(=O)C1(C)CC2=C(CCCC2(C)C)CC1C` (configuration not stated) the value was “inactive”.
On to `O=C(OCc1ccccc1)c1ccccc1O`, for which the “odorant receptor agonist call” value is “inactive”.
On the same count and under the same terms, to `CCc1ccc(O)cc1` belongs “inactive”.
In the case of `CCC(C)c1nccnc1OC` (configuration not stated), the “odorant receptor agonist call” value is “inactive”.
Still for that read-out and setting: for `COc1cnccn1` the value was “inactive”.
In the case of `CC=Cc1ccc(OC)cc1`, the “odorant receptor agonist call” value is “inactive”.
`CCCC=O`: the “odorant receptor agonist call” value was “inactive”.
As to `C=C(C)C1CCC(C)C(O)C1` (configuration not stated), the “odorant receptor agonist call” value is “inactive”.
Take `CCc1ncc(C)nc1CC`: the “odorant receptor agonist call” value was “inactive”.
Take `Cc1c(C)c(C)c(C=O)c(C)c1C`: the “odorant receptor agonist call” value is “inactive”.
Turning to `CC(C)CCN`, the “odorant receptor agonist call” value was “inactive”.
Consider `OCC=Cc1ccccc1`, for which the “odorant receptor agonist call” value is “inactive”.
The same measure, in the same setting: to `CC1CCC(C(C)C)C(=O)C1` (configuration not stated) belongs “inactive”; to `CCCCCC(C=O)=Cc1ccccc1`, “inactive”; to `COc1nccnc1C(C)C`, “inactive”.
For `CCSCC`, the “odorant receptor agonist call” value is “inactive”.
On the same count and under the same terms, to `CCc1occc(=O)c1O` belongs “inactive”; to `CC(C)=CCCC(C)=CCOC(=O)C(C)C`, “inactive”; to `CC(C)CS`, “inactive”.
As for `CCc1ccccc1O`, the “odorant receptor agonist call” value was “inactive”.
The same measure, in the same setting: to `C=CC(C)=CCC=C(C)CCC=C(C)C` belongs “inactive”.
Take `CC(=O)C=CC1=C(C)CCCC1(C)C`: the “odorant receptor agonist call” value was “inactive”.
Still for that read-out and setting: to `CC1(C)CC(=O)CC(=O)C1` belongs “inactive”.
Still for that read-out and setting: for `O=C(O)C1CCC1` the value was “inactive”.
Same read-out and setting: to `C=C(C)C1CC=C(C)CC1` (configuration not stated) belongs “inactive”; to `CCCCCCC(=O)OCCCC`, “inactive”.
For `Cc1ccccc1OC(=O)C(C)C`, the “odorant receptor agonist call” value was “inactive”.
With `CC(CC=O)CCCC(C)(C)O` (configuration not stated), the “odorant receptor agonist call” value is “inactive”.
With `CCOC(=O)C(C)CC` (configuration not stated), the “odorant receptor agonist call” value was “inactive”.

Another assay concerns the target T2, UniProt Q8VGC6.
T2 sequence (whole entry): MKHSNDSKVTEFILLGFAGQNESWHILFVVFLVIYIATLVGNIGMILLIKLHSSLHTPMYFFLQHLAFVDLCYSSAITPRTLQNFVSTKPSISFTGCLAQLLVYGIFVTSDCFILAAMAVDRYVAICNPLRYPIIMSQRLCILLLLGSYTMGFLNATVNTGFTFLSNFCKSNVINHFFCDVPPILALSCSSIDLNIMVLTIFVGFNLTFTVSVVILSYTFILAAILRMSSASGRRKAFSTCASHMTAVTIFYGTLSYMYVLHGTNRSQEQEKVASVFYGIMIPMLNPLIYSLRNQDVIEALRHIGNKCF
The following applies: stereoisomer not certain. The essentials: as §1
With `CCCO`, the “odorant receptor agonist call” value was “inactive”.
Same read-out and setting: to `CCCCCCCCC=CC=O` belongs “inactive”.
The same measure, in the same setting: for `CCC(C)O` (configuration not stated) the value was “inactive”.
On the same count and under the same terms, for `CCCCCCCOC(=O)C(C)C` the value was “inactive”; for `C=CC(=O)CCCCC`, “inactive”; for `C=CC(=C)CCC=C(C)C`, “inactive”.
Regarding `OCCCCCCCCCO`, the “odorant receptor agonist call” value is “inactive”.
Still for that read-out and setting: to `COc1nccnc1C` belongs “inactive”; to `CCCCCCC(C)O` (configuration not stated), “inactive”.
On the same count and under the same terms, to `CCCCCCCCOC=O` belongs “inactive”; to `CC(=O)C1(C)CC2=C(CCCC2(C)C)CC1C` (configuration not stated), “inactive”; to `O=C(OCc1ccccc1)c1ccccc1O`, “inactive”.
As for `CCc1ccc(O)cc1`, the “odorant receptor agonist call” value is “inactive”.
In the case of `CCC(C)c1nccnc1OC` (configuration not stated), the “odorant receptor agonist call” value was “inactive”.
Same read-out and setting: for `COc1cnccn1` the value was “inactive”; for `CC=Cc1ccc(OC)cc1`, “inactive”; for `CCCC=O`, “inactive”.
Still for that read-out and setting: for `C=C(C)C1CCC(C)C(O)C1` (configuration not stated) the value was “inactive”; for `CCc1ncc(C)nc1CC`, “inactive”; for `Cc1c(C)c(C)c(C=O)c(C)c1C`, “inactive”.
On the same count and under the same terms, for `CC(C)CCN` the value was “inactive”.
In the case of `OCC=Cc1ccccc1`, the “odorant receptor agonist call” value is “inactive”.
Turning to `CC1CCC(C(C)C)C(=O)C1` (configuration not stated), the “odorant receptor agonist call” value was “inactive”.
On the same count and under the same terms, to `CCCCCC(C=O)=Cc1ccccc1` belongs “inactive”; to `COc1nccnc1C(C)C`, “inactive”.
As for `CCSCC`, the “odorant receptor agonist call” value is “inactive”.
The same measure, in the same setting: to `CCc1occc(=O)c1O` belongs “inactive”; to `CC(C)=CCCC(C)=CCOC(=O)C(C)C`, “inactive”; to `CC(C)CS`, “inactive”.
For `CCc1ccccc1O`, the “odorant receptor agonist call” value is “inactive”.
With `C=CC(C)=CCC=C(C)CCC=C(C)C`, the “odorant receptor agonist call” value is “inactive”.
As to `CC(=O)C=CC1=C(C)CCCC1(C)C`, the “odorant receptor agonist call” value was “inactive”.
As for `CC1(C)CC(=O)CC(=O)C1`, the “odorant receptor agonist call” value is “inactive”.
On to `O=C(O)C1CCC1`, for which the “odorant receptor agonist call” value is “inactive”.
For the molecule `C=C(C)C1CC=C(C)CC1` (configuration not stated), the “odorant receptor agonist call” value was “inactive”.
Take `CCCCCCC(=O)OCCCC`: the “odorant receptor agonist call” value is “inactive”.
Take `Cc1ccccc1OC(=O)C(C)C`: the “odorant receptor agonist call” value was “inactive”.
Take `CC(CC=O)CCCC(C)(C)O` (configuration not stated): the “odorant receptor agonist call” value was “inactive”.
In the case of `CCOC(=O)C(C)CC` (configuration not stated), the “odorant receptor agonist call” value was “inactive”.

In another assay the target is T3, UniProt Q8VGJ3.
T3 sequence (whole entry): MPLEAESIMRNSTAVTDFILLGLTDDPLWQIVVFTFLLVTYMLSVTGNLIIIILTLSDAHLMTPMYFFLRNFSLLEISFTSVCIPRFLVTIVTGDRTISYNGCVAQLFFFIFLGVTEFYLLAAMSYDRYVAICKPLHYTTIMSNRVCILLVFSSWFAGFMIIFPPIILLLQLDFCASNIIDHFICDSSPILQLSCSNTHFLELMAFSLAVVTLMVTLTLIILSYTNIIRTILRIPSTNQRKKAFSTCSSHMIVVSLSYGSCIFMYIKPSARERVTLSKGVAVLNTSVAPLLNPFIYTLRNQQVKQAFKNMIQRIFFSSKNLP
The following applies: stereoisomer not certain. A digest of the protocol:
as §1
For the molecule `CCCO`, the “odorant receptor agonist call” value is “inactive”.
Take `CCCCCCCCC=CC=O`: the “odorant receptor agonist call” value was “inactive”.
For the molecule `CCC(C)O` (configuration not stated), the “odorant receptor agonist call” value was “inactive”.
On the same count and under the same terms, for `CCCCCCCOC(=O)C(C)C` the value was “inactive”.
On the same count and under the same terms, to `C=CC(=O)CCCCC` belongs “inactive”; to `C=CC(=C)CCC=C(C)C`, “inactive”; to `OCCCCCCCCCO`, “inactive”.
On to `COc1nccnc1C`, for which the “odorant receptor agonist call” value was “inactive”.
Still for that read-out and setting: for `CCCCCCC(C)O` (configuration not stated) the value was “inactive”; for `CCCCCCCCOC=O`, “inactive”; for `CC(=O)C1(C)CC2=C(CCCC2(C)C)CC1C` (configuration not stated), “inactive”.
For the molecule `O=C(OCc1ccccc1)c1ccccc1O`, the “odorant receptor agonist call” value was “inactive”.
As to `CCc1ccc(O)cc1`, the “odorant receptor agonist call” value is “inactive”.
Still for that read-out and setting: to `CCC(C)c1nccnc1OC` (configuration not stated) belongs “inactive”.
With `COc1cnccn1`, the “odorant receptor agonist call” value was “inactive”.
Still for that read-out and setting: for `CC=Cc1ccc(OC)cc1` the value was “inactive”.
Same read-out and setting: for `CCCC=O` the value was “inactive”; for `C=C(C)C1CCC(C)C(O)C1` (configuration not stated), “inactive”.
Still for that read-out and setting: for `CCc1ncc(C)nc1CC` the value was “inactive”; for `Cc1c(C)c(C)c(C=O)c(C)c1C`, “inactive”.
With `CC(C)CCN`, the “odorant receptor agonist call” value is “inactive”.
Regarding `OCC=Cc1ccccc1`, the “odorant receptor agonist call” value is “inactive”.
The same measure, in the same setting: for `CC1CCC(C(C)C)C(=O)C1` (configuration not stated) the value was “inactive”; for `CCCCCC(C=O)=Cc1ccccc1`, “inactive”.
With `COc1nccnc1C(C)C`, the “odorant receptor agonist call” value is “inactive”.
Still for that read-out and setting: to `CCSCC` belongs “inactive”; to `CCc1occc(=O)c1O`, “inactive”.
For the molecule `CC(C)=CCCC(C)=CCOC(=O)C(C)C`, the “odorant receptor agonist call” value was “inactive”.
Consider `CC(C)CS`, for which the “odorant receptor agonist call” value was “inactive”.
The same measure, in the same setting: for `CCc1ccccc1O` the value was “inactive”.
Still for that read-out and setting: for `C=CC(C)=CCC=C(C)CCC=C(C)C` the value was “inactive”; for `CC(=O)C=CC1=C(C)CCCC1(C)C`, “inactive”; for `CC1(C)CC(=O)CC(=O)C1`, “inactive”.
Still for that read-out and setting: for `O=C(O)C1CCC1` the value was “inactive”; for `C=C(C)C1CC=C(C)CC1` (configuration not stated), “inactive”.
As to `CCCCCCC(=O)OCCCC`, the “odorant receptor agonist call” value was “inactive”.
Still for that read-out and setting: for `Cc1ccccc1OC(=O)C(C)C` the value was “inactive”.
Consider `CC(CC=O)CCCC(C)(C)O` (configuration not stated), for which the “odorant receptor agonist call” value was “inactive”.
Turning to `CCOC(=O)C(C)CC` (configuration not stated), the “odorant receptor agonist call” value is “inactive”.

Values taken from the M2OR odorant receptor database.
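Note: active if original authors judged signal statistically different from baseline.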
